The record followed here is ChEMBL document CHEMBL1138431, “Synthesis and cytotoxic activities of 4,5-diarylisoxazoles” (Bioorg Med Chem Lett, 2007).

Each structure is given as a SMILES string.

In assay [1] the test system is HeLa. The experiment in a line: Cytotoxicity against human HeLa cells. In kind it is functional, cell-based. In a few lines:
(§1)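 Cells were grown under previously described culture conditions and tested in an MTT colorimetric assay.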

Assay [2] concerns HepG2. The experiment in a line: Cell cycle arrest in human HepG2 cells assessed as accumulation at G0/G1 phase at 10 nM after 24 hrs relative to control.
The subject of assay [3] is HepG2. The experiment in a line: Cell cycle arrest in human HepG2 cells assessed as accumulation at S phase at 10 nM after 24 hrs relative to control.
Assay [4] can be described thus: Cytotoxicity against human […] cells. In kind it is functional, cell-based. In a few lines:
as §1

Assay [5] relates to HepG2. The experiment in a line: Cytotoxicity against human HepG2 cells. It counts as functional, cell-based. An outline of the steps: as §1
Assay [6] deals with HepG2. The experiment in a line: Cell cycle arrest in human HepG2 cells assessed as accumulation at G2/M phase at 10 nM after 24 hrs relative to control.

By IC50 is commonly meant the concentration that inhibits the measured activity by half. Low values mean inhibition by little substance, high ones a need for much substance. Take `COc1ccc(-c2cnoc2-c2cc(OC)c(OC)c(OC)c2)cc1N`: the IC50 in assay [1] is 22 pM; in assay [4], 135 pM; in assay [5], 65 pM. The Activity in assay [2] worked out at 2.81%; in assay [3], 27.4%; in assay [6], 69.8%.

Regarding `COc1ccc(/C=C\c2cc(OC)c(OC)c(OC)c2)cc1O` [COMBRETASTATIN A4], the IC50 in assay [1] is 2750 pM; in assay [4], 10 pM; in assay [5] it was 140 pM. The Activity in assay [2] is given as 1.68%; in assay [3], 19%; in assay [6], 79.3%.
